The values that follow come from ChEMBL document CHEMBL2176968, “Identification of less lipophilic riminophenazine derivatives for the treatment of drug-resistant tuberculosis” (J Med Chem, 2012).

In brackets after ≈: the same amount, converted by molar mass.

The nature of test [1]: Selectivity index, ratio of IC50 for african green monkey Vero cells to MIC for Mycobacterium tuberculosis H37Rv ATCC 27294. Type of test: functional.
The test system of the next test is Vero. In words: Cytotoxicity against african green monkey Vero cells after 48 hrs by MTT assay. Type of test: cell-based. The settings on record: Chlorocebus sabaeus. The essentials: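 Vero cells were exposed to compound. The IC50 was taken as the concentration inhibiting 50% of growth relative to an untreated control.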
For orientation: Tetrazolium assays rely on reduction of a dye to a coloured formazan, in cell work by metabolically active cells.

The subject of test [2] is Mycobacterium tuberculosis. As to the kind of experiment: Antimycobacterial activity against Mycobacterium tuberculosis H37Rv ATCC 27294 after 7 days by microplate Alamar blue assay. In kind it is functional. The settings on record: H37Rv ATCC 27294, 168 h. In short, it runs like this: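 Run in 96-well plates against M. tuberculosis H37Rv using the Alamar Blue read-out. The MIC was taken as the lowest concentration giving >90% growth inhibition.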
(The colour change of resazurin is a common sign of viable cells or microbes.)

Take `Cc1ccc(Nc2cc3nc4ccccc4n(-c4ccc(C(F)(F)F)cc4)c-3c/c2=N\C2CCOCC2)cn1`: the “Selectivity Index” value in test [1] is recorded as 1098. Moreover, the IC50 (as a rule, the midpoint of a concentration-inhibition curve) with Vero is 35.1 µg/mL (≈ 66.3 µM). For the same molecule, the MIC (commonly the least concentration at which growth counts as inhibited) in test [2] was found to be 0.032 µg/mL (≈ 0.0604 µM).
Regarding `COC1CCC(/N=c2\cc3n(-c4ccc(C(F)(F)F)cc4)c4ccccc4nc-3cc2Nc2ccc(C)nc2)CC1` (centres undefined), in test [1], the “Selectivity Index” value is on record as 2089. The same molecule displayed an IC50 in the test on Vero of 33.4 µg/mL (≈ 60 µM). The MIC in test [2] was found to be 0.016 µg/mL (≈ 0.0287 µM).
As to `COc1ncccc1Nc1cc2nc3ccccc3n(-c3ccc(Br)cc3)c-2c/c1=N\C(C)C`, the “Selectivity Index” value in test [1] amounted to 1306. In the test on Vero, this molecule registered a half-inhibitory concentration (IC50) greater than 64 µg/mL. The same molecule showed an MIC in test [2] of 0.049 µg/mL (≈ 0.0953 µM).
The like results for `Cc1ncccc1Nc1cc2nc3ccccc3n(-c3ccc(Br)cc3)c-2c/c1=N\C(C)C` were, in that order, 635, 39.4 µg/mL (≈ 79 µM) and 0.062 µg/mL (≈ 0.124 µM).
For `Cc1ccc(Nc2cc3nc4ccccc4n(-c4ccc(Br)cc4)c-3c/c2=N\C(C)C)cn1` the same measures were 64, 3.12 µg/mL (≈ 6.26 µM) and 0.049 µg/mL (≈ 0.0983 µM).
For `Cc1ccc(Nc2cc3nc4ccccc4n(-c4ccc(Br)cc4)c-3c/c2=N\C2CCOCC2)cn1` the same measures were 493, 21.7 µg/mL (≈ 40.2 µM) and 0.044 µg/mL (≈ 0.0814 µM).
`COC1CCC(/N=c2\cc3n(-c4ccc(Br)cc4)c4ccccc4nc-3cc2Nc2ccc(C)nc2)CC1` (centres undefined): the “Selectivity Index” value in test [1] is reported as 409. In the test with Vero, this molecule had an IC50 of 39.7 µg/mL (≈ 69.8 µM). The molecule further gave a minimal inhibitory concentration (MIC) in test [2] of 0.097 µg/mL (≈ 0.171 µM).
For `COc1ncccc1Nc1cc2nc3ccccc3n(-c3ccc(OC(F)(F)F)cc3)c-2c/c1=N\C(C)C` the same measures were 2286, greater than 64 µg/mL and 0.028 µg/mL (≈ 0.0539 µM).
`COc1ncccc1Nc1cc2nc3ccccc3n(-c3ccc(OC(F)(F)F)cc3)c-2c/c1=N\C1CCOCC1`: the “Selectivity Index” value in test [1] is reported as 4000. The same molecule displayed an IC50 in the test on Vero greater than 64 µg/mL. The MIC in test [2] is 0.016 µg/mL (≈ 0.0285 µM).
For `Fc1ccc(-n2c3c/c(=N\CCN4CCOCC4)c(Nc4cccnc4)cc-3nc3ccccc32)cc1` the same measures were 30, 15.1 µg/mL (≈ 30.5 µM) and 0.5 µg/mL (≈ 1.01 µM).
For `FC(F)(F)Oc1ccc(-n2c3c/c(=N\C4CCOCC4)c(Nc4cccnc4)cc-3nc3ccccc32)cc1` the same measures were 2133, greater than 64 µg/mL and 0.03 µg/mL (≈ 0.0564 µM).
For the molecule `COC1CCC(/N=c2\cc3n(-c4ccc(OC(F)(F)F)cc4)c4ccccc4nc-3cc2Nc2cccnc2)CC1` (centres undefined), the “Selectivity Index” value in test [1] came to 151. The same molecule yielded an IC50 in the test on Vero of 4.52 µg/mL (≈ 8.08 µM). Further, 0.03 µg/mL (≈ 0.0536 µM) was the least that counted as inhibitory in test [2] (MIC).
The like results for `CN1CCC(/N=c2\cc3n(-c4ccc(OC(F)(F)F)cc4)c4ccccc4nc-3cc2Nc2cccnc2)CC1` were, in that order, 18, 4.48 µg/mL (≈ 8.23 µM) and 0.25 µg/mL (≈ 0.459 µM).
For `CC(C)CN1CCC(/N=c2\cc3n(-c4ccc(OC(F)(F)F)cc4)c4ccccc4nc-3cc2Nc2cccnc2)CC1` the same measures were 93, 5.6 µg/mL (≈ 9.55 µM) and 0.06 µg/mL (≈ 0.102 µM).
The like results for `FC(F)(F)Oc1ccc(-n2c3c/c(=N\CCN4CCOCC4)c(Nc4cccnc4)cc-3nc3ccccc32)cc1` were, in that order, 129, 16.1 µg/mL (≈ 28.8 µM) and 0.125 µg/mL (≈ 0.223 µM).
For `FC(F)(F)c1ccc(-n2c3c/c(=N\C4CCOCC4)c(Nc4cccnc4)cc-3nc3ccccc32)cc1`, the “Selectivity Index” value in test [1] came to 512. In the test with Vero, this molecule came in with an IC50 greater than 64 µg/mL. Besides, the MIC in test [2] worked out at 0.125 µg/mL (≈ 0.242 µM).
Regarding `COC1CCC(/N=c2\cc3n(-c4ccc(C(F)(F)F)cc4)c4ccccc4nc-3cc2Nc2cccnc2)CC1` (centres undefined), the “Selectivity Index” value in test [1] is recorded as 945. In the test with Vero, this molecule yielded an IC50 of 28.3 µg/mL (≈ 52.2 µM). Further, the MIC in test [2] was found to be 0.03 µg/mL (≈ 0.0552 µM).
For `CN1CCC(/N=c2\cc3n(-c4ccc(C(F)(F)F)cc4)c4ccccc4nc-3cc2Nc2cccnc2)CC1` the same measures were 83, 10.4 µg/mL (≈ 19.6 µM) and 0.125 µg/mL (≈ 0.236 µM).
For `CC(C)CN1CCC(/N=c2\cc3n(-c4ccc(C(F)(F)F)cc4)c4ccccc4nc-3cc2Nc2cccnc2)CC1` the same measures were 450, 27 µg/mL (≈ 47.3 µM) and 0.06 µg/mL (≈ 0.105 µM).
With `FC(F)(F)c1ccc(-n2c3c/c(=N\CCN4CCOCC4)c(Nc4cccnc4)cc-3nc3ccccc32)cc1`, in test [1], the “Selectivity Index” value worked out at 159. This molecule yielded an IC50 in the test with Vero of 19.9 µg/mL (≈ 36.5 µM). Moreover, the MIC in test [2] turned out to be 0.125 µg/mL (≈ 0.23 µM).
The like results for `Brc1ccc(-n2c3c/c(=N\C4CCOCC4)c(Nc4cccnc4)cc-3nc3ccccc32)cc1` were, in that order, 27, 4.48 µg/mL (≈ 8.51 µM) and 0.163 µg/mL (≈ 0.31 µM).
With `COC1CCC(/N=c2\cc3n(-c4ccc(Br)cc4)c4ccccc4nc-3cc2Nc2cccnc2)CC1` (centres undefined), the “Selectivity Index” value in test [1] worked out at 30. Moreover, half-maximal inhibition in the test with Vero (IC50) required 1.88 µg/mL (≈ 3.39 µM). In test [2], the MIC was found to be 0.062 µg/mL (≈ 0.112 µM).
The like results for `COc1ncccc1Nc1cc2nc3ccccc3n(-c3ccc(Cl)cc3)c-2c/c1=N\C(C)C` were, in that order, 2133, greater than 64 µg/mL and 0.03 µg/mL (≈ 0.0638 µM).
